Experimental data as given in publication PMC4076525 (The Journal of General Physiology, 2014).
Where a chain is given by its changes, count along the chain named. In names and notes the source's numbering stands.

Experiments:
FepA = molecular target: T1, FepA (Escherichia coli, UniProt P05825); conditions: ref Newton et al., 1999; Annamalai et al., 2004; cited from earlier work
T1 sequence (P05825 23-746): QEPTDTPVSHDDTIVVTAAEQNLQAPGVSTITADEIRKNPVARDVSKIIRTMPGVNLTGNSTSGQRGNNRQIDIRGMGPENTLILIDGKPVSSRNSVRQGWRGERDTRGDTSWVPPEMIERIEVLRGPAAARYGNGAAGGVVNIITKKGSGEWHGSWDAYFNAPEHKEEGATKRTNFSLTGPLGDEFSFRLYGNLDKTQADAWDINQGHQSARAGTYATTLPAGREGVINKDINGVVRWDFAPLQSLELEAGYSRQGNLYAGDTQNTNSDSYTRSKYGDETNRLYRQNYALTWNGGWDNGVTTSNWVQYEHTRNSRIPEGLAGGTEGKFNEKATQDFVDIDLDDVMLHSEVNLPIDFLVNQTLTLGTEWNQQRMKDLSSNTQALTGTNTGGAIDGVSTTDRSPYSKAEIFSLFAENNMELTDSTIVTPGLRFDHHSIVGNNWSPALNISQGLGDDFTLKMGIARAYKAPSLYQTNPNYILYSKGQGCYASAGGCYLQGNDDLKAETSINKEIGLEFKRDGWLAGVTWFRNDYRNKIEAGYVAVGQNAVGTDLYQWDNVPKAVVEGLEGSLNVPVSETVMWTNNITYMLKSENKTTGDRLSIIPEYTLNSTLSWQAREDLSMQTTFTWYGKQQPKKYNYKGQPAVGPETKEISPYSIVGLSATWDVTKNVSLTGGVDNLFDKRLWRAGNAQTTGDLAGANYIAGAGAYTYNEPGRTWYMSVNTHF

[1] = Fluorescence recovery after FeEnt quenching; assay type: cell-based, Escherichia coli; conditions: after FM modification
59FeEnt transport = assay type: cell-based, Escherichia coli; conditions: for 59FeEnt transport rate compared with wild-type FepA: before fluoresceination; for Vmax fold lower after fluoresceination: 59FeEnt uptake
How it was run: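 Cultures were grown in LB with antibiotics, then in iron-deficient MOPS medium to 10^9 cells/ml. Cells were assayed before and after labeling with 5 µM fluorescein-5-maleimide (pH 6.5 phosphate/NaCl buffer, 5 min, 37°C, β-mercaptoethanol stop). Uptake was measured in MOPS medium with 0.4% glucose at 37°C in 10-ml volumes. KM and Vmax came from an enzyme-kinetics equation fit per sample.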

[2] = 59FeEnt binding by cells expressing FepA Cys substitution mutants; set-up: species or system Escherichia coli; conditions: read-out: Binding >FM Kd, after modification with FM
How it was run: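 Cells were grown overnight at 37°C in LB with streptomycin (100 µg/ml) and chloramphenicol (20 µg/ml). They were subcultured 1% into iron-deficient MOPS medium and grown 5.5–6 h to 10^9 cells/ml, then labeled with 5 µM fluorescein-5-maleimide at pH 6.5 for 5 min at 37°C. Reactions were stopped with 100 mM β-mercaptoethanol. Binding ran at 0°C in 10-ml volumes, and Kd and capacity came from a bound-versus-total fit.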

[3] = Extent of FeEnt-induced quenching of FM fluorescence in live cells; assay type: cell-based, Escherichia coli; conditions: 10 nM FeEnt, 2.5 × 10^7 cells/ml, FM-labeled mutants
How it was run: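 Hosts were tonB+ ΔfepA or ΔtonB ΔfepA E. coli expressing plasmid-borne Cys-substituted FepA, grown in iron-deficient MOPS medium to late log. 10^10 cells were labeled with 5 µM fluorescein-5-maleimide in 50 mM Na2HPO4, 0.9% NaCl, pH 6.5, for 5 min at 37°C. Labeling was quenched with β-mercaptoethanol, and cells were resuspended in PBS with 0.4% glucose. FeEnt was added to 2.5 × 10^7 cells in 3 ml, stirred at 2°C, with emission read at 520 nm.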

[4] = Rapid-mixing stopped-flow FM quenching during FeEnt binding, live bacteria; set-up: species or system Escherichia coli; conditions: live bacteria expressing FepAT216C-FM
How it was run: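 Live, highly fluorescein-maleimide-labeled bacteria expressing the Cys-substituted FepA were rapid-mixed with FeEnt in a stopped-flow chamber, with emission quenching recorded at 520 nm. Rate constants, with standard errors, came from exponential decay fits (A(t) = A0e^−kt + offset). Half-times were calculated as −ln 0.5/k.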

[5] = Rapid-mixing stopped-flow FM quenching during FeEnt binding, OM fragments; set-up: species or system Escherichia coli; conditions: biphasic decay

O=C(N[C@H]1COC(=O)[C@@H](NC(=O)c2cccc([O-])c2[O-])COC(=O)[C@@H](NC(=O)c2cccc([O-])c2[O-])COC1=O)c1cccc([O-])c1[O-].[Fe+3] [FeEnt, ferric enterobactin]
FeEnt turnover number (FepA): ~0.03 s⁻¹

B1: A383C (protein, UniProt P05825 23-746, looked up, variant A383C)
Ferrienterobactin receptor: T1 sequence (P05825 23-746) with A383C
Increase of fluorescence recovery time compared with S271C-FM [1]: 10 fold | 59FeEnt transport rate compared with wild-type FepA (59FeEnt transport): about half that rate

B2: S490C-FM: FepA S490C labeled with fluorescein-5-maleimide (FM) (conjugate, UniProt P05825 23-746, looked up, variant S490C)
Ferrienterobactin receptor: T1 sequence (P05825 23-746) with S490C
modifications: fluorescein-5-maleimide label
Kd [2]: 90 nM | Quenching of FM emissions by FeEnt binding [3]: 30% | Vmax fold lower after fluoresceination (59FeEnt transport): 3–10 fold | Km (59FeEnt transport; read-out: Transport >FM KM, 59FeEnt, 37°C, after modification with FM): 0.057 µM

B3: A698C (protein, UniProt P05825 23-746, looked up, variant A698C)
Ferrienterobactin receptor: T1 sequence (P05825 23-746) with A698C
Quenching of FM emissions by FeEnt binding [3]: > 60%

B4: A322C-FM: FepA A322C labeled with fluorescein-5-maleimide (FM) (conjugate, UniProt P05825 23-746, looked up, variant A322C)
Ferrienterobactin receptor: T1 sequence (P05825 23-746) with A322C
modifications: fluorescein-5-maleimide label
Quenching of FM emissions by FeEnt binding [3]: similarly quenched | Vmax fold lower after fluoresceination (59FeEnt transport): 3–10 fold

B5: T550C (protein, UniProt P05825 23-746, looked up, variant T550C)
Ferrienterobactin receptor: T1 sequence (P05825 23-746) with T550C
Increase of fluorescence recovery time compared with S271C-FM [1]: 10 fold

B6: T216C (protein, UniProt P05825 23-746, looked up, variant T216C)
Ferrienterobactin receptor: T1 sequence (P05825 23-746) with T216C
Quenching of FM emissions by FeEnt binding [3]: > 60% | k (SE), rate of FM quenching [4]: 1.08 (0.08) s^−1

B7: S490C (protein, UniProt P05825 23-746, looked up, variant S490C)
Ferrienterobactin receptor: T1 sequence (P05825 23-746) with S490C
Increase of fluorescence recovery time compared with S271C-FM [1]: 10 fold | 59FeEnt transport rate compared with wild-type FepA (59FeEnt transport): about half that rate

B8: S271C (protein, UniProt P05825 23-746, looked up, variant S271C)
Ferrienterobactin receptor: T1 sequence (P05825 23-746) with S271C
k (SE), second kinetic phase [5]: 0.31 (0.04) s^−1
